Compound activity as filed in PubChem BioAssay.
Furin inhibitor – inhibitors of human furin | P09958 | purified furin, fluorogenic substrate cleavage | inhibition, % at 20 µM or 30 µM | hit rate 0.061% among 220,000 | AID 463115; in the data active = inhibition above about 25%
Target sequence (P09958 108-714 limits assumed): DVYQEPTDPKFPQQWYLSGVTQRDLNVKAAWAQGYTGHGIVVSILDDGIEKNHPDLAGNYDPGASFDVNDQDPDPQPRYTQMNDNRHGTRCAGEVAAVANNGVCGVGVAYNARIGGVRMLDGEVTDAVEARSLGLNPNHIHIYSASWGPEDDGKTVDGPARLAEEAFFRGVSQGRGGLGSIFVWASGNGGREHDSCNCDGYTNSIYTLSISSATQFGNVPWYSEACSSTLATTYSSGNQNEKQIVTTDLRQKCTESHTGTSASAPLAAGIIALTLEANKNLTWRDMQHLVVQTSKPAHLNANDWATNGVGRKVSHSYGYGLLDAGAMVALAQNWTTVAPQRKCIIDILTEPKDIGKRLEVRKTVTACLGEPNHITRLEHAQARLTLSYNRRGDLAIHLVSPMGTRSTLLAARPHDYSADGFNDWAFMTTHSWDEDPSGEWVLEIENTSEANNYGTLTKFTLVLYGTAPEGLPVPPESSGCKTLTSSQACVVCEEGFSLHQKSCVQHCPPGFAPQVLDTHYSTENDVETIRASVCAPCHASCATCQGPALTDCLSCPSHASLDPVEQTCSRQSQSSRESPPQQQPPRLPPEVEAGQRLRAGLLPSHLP
ABCB1 block – inhibitors of human ABCB1 transporter, ABCG2 counter-screen | CCRF-Adr cells, JC-1 efflux, flow cytometry | hit rate 0.067% among 190,000 | P08183 | inhibition, % at 6.6 µM; in the data active = inhibition above about 40%;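 note: 0% = vehicle and 100% = reference inhibitor; higher value means more JC-1 retained so stronger ABCB1 efflux block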
PERK inh – human PERK inhibition, primary cell-based screen. hit rate 0.17% among 220,000. inhibition, % at 5.6 µM. CHO PERK-DD fusion, SEAP luminescence translation reporter. AID 1416;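 active = inhibition above the mean inhibition of all tested compounds plus 3 SD, set separately per screening campaign, cut at about 2.9% in these data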;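 note: PERK kinase domain activated by AP20187 dimerizer at 100 nM; 0% = DMSO with dimerizer and 100% = rapamycin at 8.4 µM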
ABCG2 block – inhibitors of human ABCG2 transporter, ABCB1 counter-screen; Q9UNQ0; IgMXP3 cells, JC-1 efflux, flow cytometry; inhibition, % at 6.6 µM; hit rate 0.1% among 190,000; AID 1325;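 active = inhibition above 80%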;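 note: 0% = DMSO and 100% = nicardipine control wells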
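test system = two drug-resistant human cell lines, ABCG2 and ABCB1 | amount = 3 million cells/mL final, two lines in 1:1 ratio | reagent = JC-1 transporter substrate | doses = one concentration, 6.6 µM final | incubation = 10 min at 25 °C | signal = flow cytometric JC-1 green MFI at 530 nm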
Rad51 HR inh – Rad51 (human) homologous recombination inhibition | hRad51 DNA strand exchange, fluorescence dequenching | inhibition, % at 10 µM | hit rate 0.085% among 200,000 | Q06609 | AID 1385;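 active = inhibition above 40% at the single screening dose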;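 note: 0% = DMSO control wells and 100% = blanks with heterologous ssDNA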
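Test system: preformed human Rad51 ssDNA filaments; also added: Donor/quencher-labelled 47-bp dsDNA substrate; doses: 10 µM final, single point; times: 37 °C 15-min filament assembly, 30-min compound preincubation, 15-min exchange; detection: FRET fluorescence dequenching, excitation 485 nm, emission 520 nm; read-out basis: Fluorescence-based percent inhibition, control- and blank-normalised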
Efa HMGR inh – E. faecalis class II HMG-CoA reductase inhibition | purified E. faecalis HMGR, NADPH absorbance 340 nm kinetic | inhibition, % at 10 µM | hit rate 0.41% among 190,000 | AID 1066;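 active = inhibition above a set limit, the median over all tested compounds plus 3 SD, cut at about 9.5% in these data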;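 note: enzyme runs in reverse so mevalonate oxidation gives rising NADPH absorbance; 0% = complete reaction with DMSO and 100% = background rate lacking mevalonate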
ABCB1 confirm – inhibits human ABCB1 efflux, confirmed at single point. shares compounds with ABCG2 block. CCRF-Adr cells, JC-1 efflux, flow cytometry. inhibition, % at 6.6 µM. hit rate 7% among 270. AID 1451;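 active = inhibition of pump activity above 50%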;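 note: 0% = DMSO and 100% = nicardipine full pump inhibition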
ABCG2 single pt – inhibits human ABCG2 efflux, confirmed at single point; IgMXP3 cells, JC-1 efflux, flow cytometry; shares compounds with ABCG2 block; inhibition, % at 6.6 µM; hit rate 6% among 270; AID 1453;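 active = inhibition above 50%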;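 note: 0% = DMSO wells and 100% = nicardipine pump inhibitor wells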
IgMXP3 autofluor – compound fluoresces at 488/530 nm in IgMXP3 cells | shares compounds with ABCG2 block | compound autofluorescence 488/530 nm, flow; stronger effect = higher value | fluorescence at 6.6 µM | hit rate 30% among 270 | AID 1480;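 active = fluorescence in ABCG2-expressing cells above the plate's control-well mean plus 3 SD, cut at about 15 in these data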;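 note: median cell fluorescence with compound minus that of DMSO-treated control cells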
CCRF autofluor – counter-screen for ABCB1 inhibitors: compound fluorescence in CCRF-Adr cells | shares compounds with ABCG2 block | hit rate 30% among 270 | fluorescence at 6.6 µM | AID 1483 | compound autofluorescence 488/530 nm, flow cytometry; stronger effect = higher value;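 active = fluorescence beyond the plate control mean plus 3 SD, with a fluorescence-to-maximum score over 2, cut at about 25 in these data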
Active calls of the source: *; i = inactive; . = no result given; + = active, no number. Compounds with a hit are over-represented: about 0.77% of the library has one in this group of screens.

SMILES | Furin inhibitor | ABCB1 block | PERK inh | ABCG2 block | Rad51 HR inh | Efa HMGR inh | ABCB1 confirm | ABCG2 single pt | IgMXP3 autofluor | CCRF autofluor
Cc1cc(NC(=O)c2cc([N+](=O)[O-])cc([N+](=O)[O-])c2)n(-c2ccccc2)n1 | -12 | 0 | 0 | 84* | -4 | 0 | 2 | 32 | 2.2 | -2.2
CC(=O)NN1C(=O)c2ccccc2NC1c1ccoc1 (stereo not given) | -47 | 1 | 0 | 3 | 4 | -2 | . | . | . | .
O=C(Nc1ccc(C(F)(F)F)cc1)c1cc(S(=O)(=O)NCC2COc3ccccc3O2)ccc1F (stereo not given) | -9 | 0 | 1 | 2 | . | -2 | . | . | . | .
COc1cccc(-n2cc(CNCc3c(C(=O)N(C)C)nc4ccc(Cl)cn34)cn2)c1 | -27 | 0 | 0 | 8 | 3 | 1 | . | . | . | .
CN(C)c1ccc(P(=O)(Nc2cccc(C(F)(F)F)c2)N2CCOCC2)c(NC(=O)c2cccs2)c1 (stereo not given) | -36 | 51* | 0 | 19 | 16 | 3 | 75* | 26 | -2.2 | -4.6
COc1cc(C2OCC3C(c4ccc(OC5OC(CO)C(O)C(O)C5O)c(OC)c4)OCC23)ccc1O (stereo not given) | -19 | -1 | 1 | 0 | 0 | 1 | . | . | . | .
COc1cc(-c2nc(C)c(C(C)=O)n2O)ccc1OCC(=O)Nc1ccc(Cl)cc1 | -23 | 0 | 0 | 8 | 37 | -5 | . | . | . | .
Cc1ccc(CN2CCc3c(OCC(=O)Nc4cc(C)ccc4C)cccc3C2=O)cc1 | -8 | 2 | 0 | 6 | -4 | -2 | . | . | . | .
O=C(NCCc1ccccc1)c1cc(=O)[nH]c2ccccc12 | -13 | 0 | 3 | -1 | 1 | -11 | . | . | . | .
CCOC(=O)c1c(CN(CC)CC)oc2cc(Br)c(O)cc12 | -34 | 1 | 0 | 8 | 1 | -8 | . | . | . | .
O=C1C=CC(=O)N1c1cccc(-c2ccccc2)c1 | -2 | . | 0 | . | -12 | . | . | . | . | .
CCc1ccc2oc(-c3ccc(OC)cc3)cc(=Nc3c(C)n(C)n(-c4ccccc4)c3=O)c2c1 | -2 | 44* | 1 | 97* | -2 | -2 | 28 | 41 | 0.21 | 1.6
Cc1cc(C)c(C#N)c(SCc2ccccc2[N+](=O)[O-])n1 | -12 | 7 | 1 | 101* | 10 | 1 | 6 | 48 | -1.1 | -2
O=C(N/C(=C/c1ccco1)C(=O)N1CCCCC1)c1cccs1 | -26 | 0 | 1 | 0 | 8 | 0 | . | . | . | .
COc1cccc(NC(=S)/C(=C(\[O-])c2ccc(C)c([N+](=O)[O-])c2)[n+]2ccccc2)c1 | -11 | 1 | 1 | 2 | 4 | 6 | . | . | . | .
O=[N+]([O-])c1cc(Cl)ccc1NCCNS(=O)(=O)c1ccccc1 | 1 | 3 | 0 | 119* | -10 | -4 | 7 | 18 | 2.3 | 32*
N#CC1(c2ccccc2)CCCN1C(=O)c1ccc(Br)o1 (stereo not given) | -11 | 0 | -1 | 0 | 5 | 0 | . | . | . | .
Cc1ccccc1Cn1cc(S(=O)(=O)CC(=O)Nc2nccs2)c2ccccc21 | -17 | 9 | -1 | 83* | 5 | -2 | 7 | 14 | -1.1 | -2.1
O=C(CSCC(=O)N1CCCCC1)OCC(=O)c1c[nH]c2ccccc12 | -6 | 0 | 1 | 2 | -17 | 3 | . | . | . | .
Cc1oc(-c2ccccc2Cl)nc1CN1CCCCC1c1cccnc1 (stereo not given) | -11 | 1 | 0 | 4 | -2 | -2 | . | . | . | .
CCNC(=S)N1CCC(NC(=O)C2CCCCC2)CC1 | -11 | 0 | 0 | 1 | -5 | 3 | . | . | . | .
Cc1cc(C)c(C#N)c(SCc2c(F)cccc2[N+](=O)[O-])n1 | -14 | 5 | 0 | 92* | 13 | -1 | 3 | 52* | -2 | -4.5
Cc1c(C#N)c(NC(=O)CCl)n(Cc2ccc(F)cc2)c1C | -19 | 45* | 0 | 12 | . | -6 | 1 | 1 | 4.9 | 8.6
O=[N+]([O-])c1ccc(OCCN2CCCCCC2)cc1 | -19 | 0 | 0 | 81* | -5 | -7 | 0 | 3 | 0.21 | 5.8
Cc1cc(C)c(S(=O)(=O)ON2C(=O)c3ccccc3C2=O)cc1C | -5 | 0 | 1 | 1 | 0 | 0 | . | . | . | .
SMILES | Furin inhibitor | ABCB1 block | PERK inh | ABCG2 block | Rad51 HR inh | Efa HMGR inh | ABCB1 confirm | ABCG2 single pt | IgMXP3 autofluor | CCRF autofluor
Cc1ccc(CSCCNC(=O)CSc2ccccc2)cc1 | -12 | 0 | 0 | 1 | -6 | 1 | . | . | . | .
CCOC(=O)c1c(NC(=O)CSc2ncccn2)sc2c1CCN(Cc1ccccc1)C2 | 2 | 48* | -2 | 67 | -17 | -1 | 67* | 20 | 47* | 109*
Cc1ccc(/C=C2\CCC3=C2OC(N)=C(C#N)C3c2ccc(C)cc2)cc1 (stereo not given) | -14 | 56* | -1 | 85* | i | -2 | -1 | 10 | 65* | 87*
Cc1ccc2nc(/C(C#N)=C\c3ccc([N+](=O)[O-])o3)[nH]c2c1 | -16 | 61* | 0 | 0 | 7 | -9 | 11 | 24 | 42* | 47*
O=C(Nc1nc2ccc([N+](=O)[O-])cc2s1)c1c(F)cccc1F | -23 | 1 | 0 | 80 | 5 | 2 | 0 | 30 | -3.4 | -5.7
O=C(COC(=O)c1ccccc1OCC(=O)Nc1ccc(Br)cc1)Nc1ccccc1 | -11 | 3 | 1 | 84* | 5 | -3 | 1 | 26 | -0.79 | -0.74
CCOCCCNc1nc2c(C)cccn2c(=O)c1/C=C1\SC(=S)N(C(C)CC)C1=O (stereo not given) | 2 | . | 0 | . | i | . | . | . | . | .
CN(C)c1ccc(/C=C2\SC(=S)N(Nc3ncc(C(F)(F)F)cc3Cl)C2=O)cc1 | -25 | 187* | 1 | + | i | -1 | -171 | -39 | 228* | 391*
CCn1c(=O)c2c3c(sc2n2c(=S)[nH]nc12)CCC3 | -8 | 0 | 0 | 0 | 1 | -4 | . | . | . | .
COc1ccc(CCNC(=O)COC(=O)/C=C/c2ccc(OC)c(OC)c2)cc1 | -10 | 0 | 1 | 89* | -3 | 0 | 1 | 56* | -2.1 | -3.8
COc1cccc(/C=C(/C(=O)OCC(=O)NC2CCCC(C)C2C)c2ccccc2)c1 (stereo not given) | 9 | 9 | -1 | 79 | 0 | -2 | 4 | 23 | -1.4 | -4
